Assay results: ChEMBL document CHEMBL4393678, “Novel Tetrahydroquinazolinamines as Selective Histamine 3 Receptor Antagonists for the Treatment of Obesity” (J Med Chem, 2019)
The source made the active and inactive calls. No cut-off for these calls is given here.

Assays:
[1] = target: D(1A) dopamine receptor (Homo sapiens) (UniProt P21728); test: Agonist activity at Gs-coupled D1 receptor (unknown origin) expressed in HEK293T cells assessed as inhibition of forskolin-stimulated cAMP accumulation preincubated for 10 to 15 followed by forskolin-stimulation by Glo-sensor assay; assay type: functional, cell-based
[2] = target: D(3) dopamine receptor (Homo sapiens) (UniProt P35462); test: Antagonist activity at D3 receptor (unknown origin)
[3] = target: D(1B) dopamine receptor (Homo sapiens) (UniProt P21918); test: (§1) Antagonist activity at Gs-coupled D5 receptor (unknown origin) expressed in HEK293T cells assessed as reduction in histamine-induced inhibition of forskolin-stimulated cAMP accumulation preincubated for 10 to 15 followed by histamine addition for 10 mins and subsequent forskolin-stimulation by Glo-sensor assay; assay type: functional, cell-based
[4] = target: Kappa-type opioid receptor (Homo sapiens) (UniProt P41145); test: as §1, with “Gi-coupled KOR” for “Gs-coupled D5 receptor”; assay type: functional, cell-based
[5] = Half life in C57BL/6J mouse serum at 20 mg/kg, po by LC-MS/MS analysis; assay type: ADME, organism-based
How it was run: (§2)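 Male C57BL/6J mice (6-8 weeks, 20 ± 5 g) fasted overnight (12-16 h) got a single 20 mg/kg oral dose as 2.5 mg/mL suspension in 1% w/v gum acacia; n=5 per time point. Serum and brain (PBS homogenate 1:6 w/v) sampled up to 24 h. Parent and demethylated metabolite quantified by LC-MS/MS after liquid-liquid extraction (C18, MRM, phenacetin internal standard; linear 0.25-200 ng/mL). Two-compartment open model fit.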

[6] = AUClast in C57BL/6J mouse brain at 20 mg/kg, po by LC-MS/MS analysis; assay type: ADME, organism-based; design: dose 20 mg/kg, route oral, time 0 - last
How it was run: (§3)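 Male C57BL/6J mice, 6-8 weeks, 20 ± 5 g, fasted overnight (12-16 h), n = 5 per time point. Single 20 mg/kg oral dose given by feeding needle as a 2.5 mg/mL suspension in 1% w/v gum acacia and water. Serum and brain (homogenized 1:6 w/v in PBS) sampled up to 24 h. Liquid-liquid extraction, then LC-MS/MS in positive MRM mode with phenacetin as internal standard. Linear range 0.25-200 ng/mL. Non-compartmental and compartmental analysis.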

[7] = Half life in C57BL/6J mouse serum assessed as 4-(2-Amino-8-methyl-5,6,7,8-tetrahydroquinazolin-4-yl)phenol level at 20 mg/kg, po by LC-MS/MS analysis; assay type: ADME, organism-based; conditions: in vivo; how it was run: as §2
[8] = Tmax in C57BL/6J mouse brain assessed as 4-(2-Amino-8-methyl-5,6,7,8-tetrahydroquinazolin-4-yl)phenol level at 20 mg/kg, po by LC-MS/MS analysis; assay type: ADME, organism-based; conditions: in vivo; how it was run: as §2
[9] = AUClast in C57BL/6J mouse brain assessed as 4-(2-Amino-8-methyl-5,6,7,8-tetrahydroquinazolin-4-yl)phenol level at 20 mg/kg, po by LC-MS/MS analysis; assay type: ADME, organism-based; design: dose 20 mg/kg, time 0 - last, route oral; conditions: in vivo; how it was run: as §3
[10] = Fraction unbound in C57BL/6J mouse brain by equilibrium dialysis method; assay type: ADME, tissue-based
How it was run: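 Plasma protein binding and unbound fraction in mouse brain tissue homogenate measured by equilibrium dialysis.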

[11] = Drug level in C57BL/6J mouse brain at 4 hrs post-dose by equilibrium dialysis method; assay type: ADME, tissue-based; conditions: in vivo
How it was run: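 Unbound brain level derived from brain concentration after 20 mg/kg oral dose, multiplied by unbound fraction from brain-homogenate equilibrium dialysis; given at Cmax and at 4 h.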

[12] = Ratio of fCmax in C57BL/6J mouse brain to IC50 for recombinant human Gi-coupled H3 receptor expressed in HEK293T cells assessed as reduction in histamine-induced inhibition of forskolin-stimulated cAMP accumulation; assay type: cell-based
How it was run: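 Fasted male C57BL/6J mice received a single oral dose of 20 mg/kg in gum acacia suspension. Brain Cmax came from LC-MS/MS of brain homogenate. Unbound brain fraction was measured by equilibrium dialysis of brain tissue homogenate. Unbound Cmax, converted to nM, was divided by the H3R antagonist IC50 from the GloSensor cAMP assay in transfected HEK293T cells.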

Mus musculus [13] = test: Anti-obesity activity in high fat diet-induced obese C57BL/6J mouse model assessed as reduction in body weight at 10 to 20 mg/kg, po; assay type: functional, organism-based; conditions: TDE = time-dependent effect
Mus musculus [14] = test: Anorexic effect in 12 hrs fasted db/db-induced obese C57BL/6J mouse model assessed as reduction in cumulative food intake at 20 mg/kg, po pretreated for 30 mins followed by food addition measured after 4 hrs in presence of H3R agonist-imitet; assay type: functional, organism-based
How it was run: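 Mice starved 12 h (8:00 am to 8:00 pm) with water available, then housed singly. Compound given orally in 5% gum acacia in normal saline; vehicle group received the same. Cumulative food intake measured over 4 h of the night phase (9:00 pm to 1:00 am), starting 30 min after dosing. Antagonism arms: imitet 5 mg/kg i.p. 30 min before compound, or α-methyl-DL-histidine 20 mg/kg i.p. 2 h before.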

Mus musculus [15] = test: Anti-obesity activity in high fat diet-induced obese C57BL/6J mouse model assessed as reduction in body fat mass at 10 mg/kg, po measured after 6 weeks relative to control by NMR-based magnetic resonance imaging analysis; assay type: functional
How it was run: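 Male C57BL/6J mice on high-fat diet dosed orally for six weeks against a vehicle-treated high-fat diet group and a chow group. Body composition (fat mass, lean mass, % body fat) measured by EchoMRI live scanning. n=5-6. One-way ANOVA with Newman-Keuls test.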

Mus musculus [16] = test: Anti-obesity activity in 16 hrs fasted db/db-induced obese C57BL/6J mouse model assessed as change in blood LDL level at 20 mg/kg, po measured after 6 weeks; assay type: functional, organism-based
Mus musculus [17] = test: Anti-obesity activity in 16 hrs fasted db/db-induced obese C57BL/6J mouse model assessed as change in blood TG level at 20 mg/kg, po measured after 6 weeks; assay type: functional, organism-based
[18] = target: T1, 5-hydroxytryptamine receptor 2C (Homo sapiens) (UniProt P28335); test: Antagonist activity at 5HT2CR (unknown origin) expressed in HEK293 cells harboring luc2P/NFAT-RE plasmid at 10 uM after 6 to 8 hrs by luciferase reporter gene assay; assay type: cell-based
T1 sequence (whole entry): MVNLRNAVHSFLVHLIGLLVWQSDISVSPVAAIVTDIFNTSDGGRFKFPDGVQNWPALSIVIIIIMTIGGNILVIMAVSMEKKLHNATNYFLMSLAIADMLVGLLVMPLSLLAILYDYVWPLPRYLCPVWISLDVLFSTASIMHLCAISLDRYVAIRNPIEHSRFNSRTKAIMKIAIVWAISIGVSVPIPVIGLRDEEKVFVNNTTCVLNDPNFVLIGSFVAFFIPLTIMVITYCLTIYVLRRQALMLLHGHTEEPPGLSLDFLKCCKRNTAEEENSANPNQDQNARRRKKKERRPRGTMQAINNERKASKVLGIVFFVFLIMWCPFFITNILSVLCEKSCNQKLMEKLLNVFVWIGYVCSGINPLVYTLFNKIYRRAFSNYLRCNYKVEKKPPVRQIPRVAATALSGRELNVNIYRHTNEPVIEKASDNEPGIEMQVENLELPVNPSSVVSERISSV
How it was run: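 NFAT-RE luciferase assay in HEK293T cells transiently co-transfected with luc2P/NFAT-RE plasmid and receptor plasmid. Cells plated in DMEM and incubated overnight at 37 °C, 5% CO₂. Compounds and reference ligands applied for 6-8 h. Luciferase read after adding Bright-Glo substrate (1 mg/ml final).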

Chain of D(1A) dopamine receptor (Homo sapiens) (P21728 whole entry): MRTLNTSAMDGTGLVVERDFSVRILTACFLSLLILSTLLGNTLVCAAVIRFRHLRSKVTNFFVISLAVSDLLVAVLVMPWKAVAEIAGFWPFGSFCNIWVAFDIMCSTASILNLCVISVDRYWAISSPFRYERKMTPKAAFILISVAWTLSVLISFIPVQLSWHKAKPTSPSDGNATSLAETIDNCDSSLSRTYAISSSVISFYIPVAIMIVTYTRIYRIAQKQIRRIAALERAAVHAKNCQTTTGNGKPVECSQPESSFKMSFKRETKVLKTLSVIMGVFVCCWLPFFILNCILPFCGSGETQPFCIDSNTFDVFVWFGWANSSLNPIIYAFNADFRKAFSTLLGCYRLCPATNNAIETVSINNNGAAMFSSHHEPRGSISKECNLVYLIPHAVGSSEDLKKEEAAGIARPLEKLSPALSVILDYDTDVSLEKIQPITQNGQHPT
Chain of D(3) dopamine receptor (Homo sapiens) (P35462 whole entry): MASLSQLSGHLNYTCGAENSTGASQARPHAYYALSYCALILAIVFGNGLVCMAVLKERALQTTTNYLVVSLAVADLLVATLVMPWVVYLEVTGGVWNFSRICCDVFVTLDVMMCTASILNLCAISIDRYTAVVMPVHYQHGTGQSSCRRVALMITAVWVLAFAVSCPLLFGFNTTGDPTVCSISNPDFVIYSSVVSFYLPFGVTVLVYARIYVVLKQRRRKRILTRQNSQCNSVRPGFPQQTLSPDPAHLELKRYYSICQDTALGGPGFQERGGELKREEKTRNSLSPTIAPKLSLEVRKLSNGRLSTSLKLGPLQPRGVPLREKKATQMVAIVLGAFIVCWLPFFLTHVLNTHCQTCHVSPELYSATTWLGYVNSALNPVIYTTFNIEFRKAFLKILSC
Chain of Kappa-type opioid receptor (Homo sapiens) (P41145 whole entry): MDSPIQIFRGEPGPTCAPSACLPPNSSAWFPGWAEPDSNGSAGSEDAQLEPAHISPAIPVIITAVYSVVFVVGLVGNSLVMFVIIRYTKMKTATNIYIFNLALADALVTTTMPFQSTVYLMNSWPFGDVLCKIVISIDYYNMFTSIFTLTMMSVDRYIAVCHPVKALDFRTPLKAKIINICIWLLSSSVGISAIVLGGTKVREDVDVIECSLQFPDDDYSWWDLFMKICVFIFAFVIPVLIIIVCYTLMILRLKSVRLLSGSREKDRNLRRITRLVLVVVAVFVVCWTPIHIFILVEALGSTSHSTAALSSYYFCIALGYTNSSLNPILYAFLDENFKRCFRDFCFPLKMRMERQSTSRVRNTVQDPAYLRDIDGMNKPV
Chain of D(1B) dopamine receptor (Homo sapiens) (P21918 whole entry): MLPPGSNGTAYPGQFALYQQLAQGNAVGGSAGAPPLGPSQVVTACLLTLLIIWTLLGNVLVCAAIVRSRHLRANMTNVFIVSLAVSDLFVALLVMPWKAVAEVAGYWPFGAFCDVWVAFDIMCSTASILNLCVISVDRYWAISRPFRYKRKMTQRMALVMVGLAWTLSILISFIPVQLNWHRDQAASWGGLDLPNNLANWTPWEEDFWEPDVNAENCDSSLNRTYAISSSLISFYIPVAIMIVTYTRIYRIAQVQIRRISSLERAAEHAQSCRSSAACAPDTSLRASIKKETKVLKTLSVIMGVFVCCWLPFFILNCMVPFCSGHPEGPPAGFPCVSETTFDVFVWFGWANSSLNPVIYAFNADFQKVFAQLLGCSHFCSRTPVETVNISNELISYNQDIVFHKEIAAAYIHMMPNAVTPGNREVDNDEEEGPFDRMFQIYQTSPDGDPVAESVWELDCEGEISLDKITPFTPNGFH

With COc1ccc(-c2nc(N)nc3c2CCCC3C)cc1 (racemic) the inhibition [1] was “inactive”, the inhibition [2] was “inactive” and the inhibition [3] was “inactive”. The INH [4] was > 10 µM, the half-life [5] was 1.9 h and the AUC(0-t) [6] was 310 ng·h/mL. The t1/2 [7] was 2.1 h, the Tmax [8] was 0.5 h and the AUClast [9] was 100.7 ng·h/mL. The fraction unbound [10] was 0.284, the Drug uptake [11] was 20.8 nM and the Ratio [12] was 8.3. The Activity (Mus musculus [13]) was “Tde”, the Activity (Mus musculus [14]) was “inactive” and the Activity (Mus musculus [15]) was “Active”. For the same compound, the Activity (Mus musculus [16]) was “inactive”, the Activity (Mus musculus [17]) was “inactive” and the inhibition [18] was “inactive”.
